One molecule from paper PMC4371900 (International Journal of Nanomedicine, 2015) can be followed below.

The subject of series [1] is genotype 1b Con1 HCV sub-genomic replicon (Huh 5-2 cells). Put plainly: Antiviral assay with Huh 5-2 cells. It is filed as cell-based, hepatitis C virus.
The nature of series [2]: Cytostatic assay. The class given is cell-based. Conditions: human, Huh 5-2 cells. A digest of the protocol: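 Huh 7 cells carrying subgenomic HCV replicon (Huh 5-2) were seeded at 5·10^3 cells/well in complete DMEM with G418. After 24 h, serial dilutions of test compound (free or γ-CD complex) were added in complete DMEM without G418. Cells proliferated 3 days at 37°C. Cell number was read by CellTiter 96 AQueous One.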

Usually viability stands for a read-out of living cells in per cent, often relative to untreated cells.

On to `OC[C@H]1O[C@@H]2O[C@H]3[C@H](O)[C@@H](O)[C@@H](O[C@H]4[C@H](O)[C@@H](O)[C@@H](O[C@H]5[C@H](O)[C@@H](O)[C@@H](O[C@H]6[C@H](O)[C@@H](O)[C@@H](O[C@H]7[C@H](O)[C@@H](O)[C@@H](O[C@H]8[C@H](O)[C@@H](O)[C@@H](O[C@H]9[C@H](O)[C@@H](O)[C@@H](O[C@H]1[C@H](O)[C@H]2O)O[C@@H]9CO)O[C@@H]8CO)O[C@@H]7CO)O[C@@H]6CO)O[C@@H]5CO)O[C@@H]4CO)O[C@@H]3CO` [γ-CD, γ-cyclodextrin], for which, in series [1] (control tests with compound-free γ-CD (data not shown)), the luminescence amounted to 100%. Also, in series [1] (delivered alone, free in solution), the “antiviral activity in cell assays” value is on record as “did not show antiviral activity”. In series [2], this molecule gave a viability at 3 days of 100%.
